Laboratory results from ChEMBL document CHEMBL2169742, “Design, synthesis, and biological evaluation of novel transrepression-selective liver X receptor (LXR) ligands with 5,11-dihydro-5-methyl-11-methylene-6H-dibenz[b,e]azepin-6-one skeleton” (J Med Chem, 2012).
Activity calls are given as the source filed them. The calls are words filed in the database; no cut-off is given here.

What was measured:
[1] = biological target: T1, Oxysterols receptor LXR-beta (Homo sapiens, UniProt P55055); assay: Transactivational antagonist activity at human LXRbeta transfected in HEK293 cells expressing CMX-Gal4N assessed as inhibition of T1317-induced luciferase activity after 16 hrs by reporter gene assay; format: functional, cell-based
T1 sequence (P55055 whole entry): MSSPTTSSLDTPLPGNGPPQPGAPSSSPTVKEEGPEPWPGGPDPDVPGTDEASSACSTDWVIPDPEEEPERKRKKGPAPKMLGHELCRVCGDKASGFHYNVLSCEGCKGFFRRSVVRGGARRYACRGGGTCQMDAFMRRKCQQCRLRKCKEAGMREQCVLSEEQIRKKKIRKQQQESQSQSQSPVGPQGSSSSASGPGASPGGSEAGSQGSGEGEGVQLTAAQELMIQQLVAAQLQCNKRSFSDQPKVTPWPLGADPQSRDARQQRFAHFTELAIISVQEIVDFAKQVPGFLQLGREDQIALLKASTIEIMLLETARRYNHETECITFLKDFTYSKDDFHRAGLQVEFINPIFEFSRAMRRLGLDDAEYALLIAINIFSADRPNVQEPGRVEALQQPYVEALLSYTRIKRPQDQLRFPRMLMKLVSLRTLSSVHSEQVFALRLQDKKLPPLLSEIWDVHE

[2] = test system: Peritoneal macrophage cell; assay: Inhibition of LPS-induced IL-6 production in LXRalpha,LXRbeta-deficient C57BL/6J mouse peritoneal macrophages at 10 uM incubated for 6 hrs prior to LPS-challenge measured after 18 hrs by ELISA; format: functional, cell-based
How it was run: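 Thioglycollate-elicited peritoneal macrophages came from 8–10-week LXRα/β-null mice on C57BL/6J background, harvested 4 days post-injection. They were adhered, rested 24 h and plated at 2 × 10⁵/well, then pretreated with compound 6 h before LPS 10 ng/mL. Supernatant mIL-6 was measured by ELISA after 18 h; means ± SE of ≥3 independent measurements, ANOVA.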

[3] = biological target: T2, Oxysterols receptor LXR-alpha (Homo sapiens, UniProt Q13133); assay: Transactivational agonist activity at human LXRalpha transfected in HEK293 cells coexpressing CMX-Gal4N-SRC1 assessed as SRC1 recruitment at 10 uM after 16 hrs by mammalian two-hybrid assay; format: cell-based; conditions: hek293, 16 h
T2 sequence (Q13133 whole entry): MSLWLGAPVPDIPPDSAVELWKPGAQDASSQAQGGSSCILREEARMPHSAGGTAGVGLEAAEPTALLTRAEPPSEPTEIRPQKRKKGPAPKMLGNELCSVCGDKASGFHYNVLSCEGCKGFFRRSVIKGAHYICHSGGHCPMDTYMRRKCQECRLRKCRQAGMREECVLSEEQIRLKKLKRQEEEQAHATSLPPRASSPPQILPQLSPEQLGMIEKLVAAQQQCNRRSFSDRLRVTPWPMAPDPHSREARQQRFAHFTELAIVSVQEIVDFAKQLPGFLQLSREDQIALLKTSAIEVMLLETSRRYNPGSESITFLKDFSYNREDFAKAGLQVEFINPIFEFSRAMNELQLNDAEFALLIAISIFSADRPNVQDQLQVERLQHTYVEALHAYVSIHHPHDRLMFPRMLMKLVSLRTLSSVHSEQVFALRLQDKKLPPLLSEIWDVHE
How it was run: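 Mammalian two-hybrid in HEK293 cells by calcium phosphate cotransfection: CMX-VP16N-hLXRα, Gal4N-fused SRC1, DRIP205, NCoR or SMRT (15 ng), tk-MH100×4-luc (50 ng) and CMX-β-gal (10 ng). Compound or DMSO added 8 h after transfection for 16 h. Luciferase was normalized to β-galactosidase, in triplicate.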

[4] = biological target: T3, Peroxisome proliferator-activated receptor gamma (Homo sapiens) (UniProt P37231); assay: Agonist activity at human Gal4-fused PPARgamma assessed as luciferase activity at 10 uM by reporter gene assay relative to control; format: functional
T3 sequence (whole entry): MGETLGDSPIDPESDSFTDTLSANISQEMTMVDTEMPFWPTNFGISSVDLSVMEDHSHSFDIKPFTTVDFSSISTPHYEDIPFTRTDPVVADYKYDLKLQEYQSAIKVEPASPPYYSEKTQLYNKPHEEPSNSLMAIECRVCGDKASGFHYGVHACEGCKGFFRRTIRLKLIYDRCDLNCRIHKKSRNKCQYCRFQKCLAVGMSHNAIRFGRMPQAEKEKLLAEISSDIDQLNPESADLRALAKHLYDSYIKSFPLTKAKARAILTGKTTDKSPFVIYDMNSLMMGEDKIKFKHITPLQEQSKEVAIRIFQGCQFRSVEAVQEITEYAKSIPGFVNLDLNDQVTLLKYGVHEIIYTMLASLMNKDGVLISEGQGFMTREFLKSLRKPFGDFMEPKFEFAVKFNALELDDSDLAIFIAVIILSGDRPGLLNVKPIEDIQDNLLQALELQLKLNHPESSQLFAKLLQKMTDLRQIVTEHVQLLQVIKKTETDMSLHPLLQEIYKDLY

[5] = test system: Peritoneal macrophage cell; assay: Inhibition of LPS-induced IL-6 mRNA expression in LXRalpha-deficient C57BL/6J mouse peritoneal macrophages at 10 uM incubated for 6 hrs prior to LPS-challenge measured after 18 hrs by RT-PCR analysis; format: functional, cell-based
How it was run: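 Thioglycollate-elicited peritoneal macrophages (wild-type C57BL/6J or LXRα-null, 8–10 weeks) were plated at 4 × 10⁶/well and pretreated with compound 6 h before LPS 100 ng/mL. Cells were harvested after 18 h. il-6 and il-1β mRNA were measured by real-time quantitative PCR, normalized to GAPDH.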

[6] = biological target: T2, Oxysterols receptor LXR-alpha; assay: Transactivational antagonist activity at human LXRalpha transfected in HEK293 cells expressing CMX-Gal4N assessed as inhibition of T1317-induced luciferase activity after 16 hrs by reporter gene assay; format: functional, cell-based
[7] = biological target: T1, Oxysterols receptor LXR-beta; assay: Transactivational agonist activity at human LXRbeta transfected in HEK293 cells expressing CMX-Gal4N assessed as luciferase activity at 30 uM after 16 hrs by reporter gene assay; format: cell-based; conditions: hek293, 16 h
[8] = biological target: T3, Peroxisome proliferator-activated receptor gamma (Homo sapiens); assay: Antagonist activity at human Gal4-fused PPARgamma assessed as inhibition of ciglitazone-induced luciferase activity at 0.1 to 10 uM by reporter gene assay; format: functional

IC50 [1]: > 30 µM
Activity [4]: 20%
IC50 [6]: > 30 µM
Activity [7]: Not Active
inhibition [8]: inactive
Structure (SMILES): C=C1c2ccccc2C(=O)N(C)c2ccc(CC)cc21
inhibition [2]: inactive
Activity [3]: Non-toxic
inhibition [5]: inactive
